Compounds with a hit are over-represented: about 1.8% of the library has one in this group of screens.
Platelet DG rel = inhibitors of platelet dense granule secretion, primary screen, cell-based, MLPCN, human platelets. human platelet-rich plasma, SFLLRN dense granule ATP release, luminescence. inhibition, %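 (compounds screened at 7.5 µM in platelet-rich plasma)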. hit rate 0.22% among 300,000;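 active = mean replicate score, as percent of positive control, at or above 50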
hK5 inh = human KLK5 protease inhibitors, primary screen, biochemical, 1536-well | Kallikrein-5 (Homo sapiens), Q9Y337 | recombinant hK5, fluorogenic AMC substrate cleavage | inhibition, % at 5 µM | hit rate 0.59% among 210,000 | AID 873, 2007;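 active = inhibition of 40% or more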;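 note: 0% = enzyme controls without compound and 100% = no-enzyme blanks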
FXIIa inh 1536 = human FXIIa protease inhibitors, primary screen, biochemical, 1536-well | Coagulation factor XII (Homo sapiens), P00748 | AID 800, 2007 | hit rate 0.3% among 220,000 | inhibition, % at 5 µM | purified FXIIa, Boc-QGR-AMC fluorogenic substrate, 2 h; in the data active = inhibition above about 40%;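 note: 0% = enzyme with no compound and 100% = blank without enzyme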
Wee1 stabilizer = Wee1 degradation inhibitors, primary screen, cell-based, HeLa, Wee1K328M-luciferase, luminescence; HeLa Luc-Wee1K328M stability; 100% = proteasome inhibitor MG132 effect; hit rate 1.2% among 220,000; AID 1321, 2008; reporter increase, % at 5 µM; Wee1-like protein kinase (Homo sapiens), P30291;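 active = activation above the mean of all tested compounds plus 3 SD, set per screening run, cut at about 8.8% in these data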;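 note: cells exposed to compound for 20 h before luminescence read; 0% = DMSO alone and 100% = MG132 at 30 µM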
Target sequence (P30291 whole entry K328M): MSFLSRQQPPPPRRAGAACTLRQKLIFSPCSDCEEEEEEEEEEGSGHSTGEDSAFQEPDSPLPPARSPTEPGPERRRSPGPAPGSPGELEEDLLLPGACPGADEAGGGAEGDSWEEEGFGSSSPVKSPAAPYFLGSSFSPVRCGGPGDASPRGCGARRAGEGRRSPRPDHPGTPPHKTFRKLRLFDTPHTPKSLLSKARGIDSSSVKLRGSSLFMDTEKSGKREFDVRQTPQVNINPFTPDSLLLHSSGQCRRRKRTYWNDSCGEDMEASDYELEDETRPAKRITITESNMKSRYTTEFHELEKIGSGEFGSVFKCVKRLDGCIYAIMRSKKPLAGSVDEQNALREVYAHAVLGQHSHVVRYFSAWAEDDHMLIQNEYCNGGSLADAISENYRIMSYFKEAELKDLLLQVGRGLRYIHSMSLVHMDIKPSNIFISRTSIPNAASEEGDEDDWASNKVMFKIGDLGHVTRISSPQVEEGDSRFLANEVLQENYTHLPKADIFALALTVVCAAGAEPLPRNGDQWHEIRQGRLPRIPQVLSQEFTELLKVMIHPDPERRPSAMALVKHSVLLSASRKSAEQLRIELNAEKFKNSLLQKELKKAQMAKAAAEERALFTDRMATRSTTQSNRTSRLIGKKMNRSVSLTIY
Thrombin inh = human alpha-thrombin inhibitors, primary screen, counter-screen for coagulation protease inhibitor project, biochemical, 1536-well, fluorogenic AMC substrate. Boc-VPR-AMC fluorogenic substrate cleavage. inhibition, % at 5 µM. hit rate 0.26% among 220,000. AID 1046, 2008;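 active = inhibition at or above 40%; inactive = inhibition below 40%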;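 note: 0% = enzyme with no compound and 100% = wells without enzyme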
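Material: human alpha-thrombin protein. Incubation: reaction at ambient temperature. Technique: fluorescence of released AMC, ex 355 nm, em 460 nm. Control set: no-compound enzyme wells and no-enzyme blanks. Also added: Boc-VPR-AMC substrate, 15 µM final. Buffer or medium: pH 7.5 Tris (50 mM) with NaCl 150 mM, Tween 20 0.05%.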
FXIa inh 1536 = human FXIa protease inhibitors, primary screen, biochemical, 1536-well; inhibition, % at 5 µM; hit rate 0.14% among 220,000; Coagulation factor XI (Homo sapiens), P03951; AID 798, 2007; purified FXIa, Boc-Glu-Ala-Arg-AMC fluorogenic substrate;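 active = inhibition of at least 40%; inactive = inhibition below 40%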;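 note: fluorescence of freed AMC excited at 355 nm; 0% = enzyme without compound and 100% = no enzyme blank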
Active calls of the source: *; · = not tested or not shown.

SMILES	Platelet DG rel	hK5 inh	FXIIa inh 1536	Wee1 stabilizer	Thrombin inh	FXIa inh 1536
COc1ccc(-c2ccc(-c3noc(-c4ccccc4C)n3)c(OC)n2)cc1	-2	-8	3	-1	-7	-7
COc1ccc(Oc2nc(C)cc(C)c2S(C)(=O)=O)cc1	-7	-15	14	-1	0	4
CCOc1ccc(OCCNCc2ccc(OC(C)C(=O)N(C)C)c(OCC)c2)cc1 (stereo not drawn)	-1	·	·	·	·	·
Cc1ccc(NC(=O)CN2C(=O)S/C(=C/c3ccncc3)C2=O)cc1	-6	·	·	·	·	·
Cc1cc(OC(=O)c2cccc(F)c2)c([N+](=O)[O-])c(=O)[nH]1	4	·	·	·	·	·
Cc1nnc(NC(=O)CSc2ncc(-c3ccccc3)[nH]2)s1	-2	-2	3	-1	-7	-4
Cc1ccccc1NC(=O)c1ccc([N+](=O)[O-])o1	-11	7	11	9.0*	-3	1
CSCCC(NC(=O)c1cncc(Br)c1)C(=O)O (stereo not drawn)	3	52*	16	-3	9	-3
COc1ccc(CCNC(=O)c2ccc3c(c2)SC2=NS(=O)(=O)CCN23)cc1	77*	6	8	-1	4	1
N#Cc1c(-c2ccccc2)nc2n1CCS2	2	-9	2	-3	1	-2
CC(=O)Nc1ccc(S(=O)(=O)NCc2cccnc2)cc1	1	47*	1	1	31	22
O=C(CCCN1C(=O)/C(=C/c2ccccc2Cl)SC1=S)NNC(=O)c1ccccc1	0	-12	9	0	2	8
O=C(Nc1ccccc1)C1Cc2ccccc2CN1C(=O)c1ccco1 (stereo not drawn)	-8	-16	4	-1	-4	-4
C=CCc1c(N(CC)CC)nc(C)[nH]c1=O	-2	3	4	9.3*	0	2
CN(NS(=O)(=O)c1ccc(Cl)cc1)c1cnn(C)c(=O)c1Cl	6	0	8	9.9*	-7	2
CSc1nc(N)n2nc(-c3ccc(Cl)cc3)cc2n1	67*	6	5	2	2	5
COc1ccc(OCc2cc(C(=O)N3CCC(c4ccccc4)CC3)no2)c(Cl)c1	20	·	·	·	·	·
O=C(CCc1ccc(O)cc1)N/N=C/c1coc2ccccc2c1=O	-5	0	8	-1	58*	2
COc1cc(C(=O)Nc2nc(-c3cccs3)cs2)cc(OC)c1OC	12	-8	28	0	73*	3
Cc1cc([N+](=O)[O-])nn1CC(=O)N/N=C/c1ccc(O)cc1O	-3	-13	0	1	-14	-6
CCOc1ccc(N2C(=O)C(=O)/C(=C(/O)c3ccccc3)C2c2ccccc2[N+](=O)[O-])cc1 (stereo not drawn)	-3	1	11	4	1	4
O=C(NCc1cccnc1)c1cnc2sccn2c1=O	-7	2	7	3	2	1
CCN(c1ccccc1)S(=O)(=O)c1cc(NC(=O)CSc2n[nH]c(=O)[nH]c2=O)ccc1Cl	-1	5	8	9.2*	4	3
O=C(NCCSc1ccc(Cl)cc1)c1ccc(CN2CCOCC2)cc1	-2	5	3	-3	-5	0
COc1ccc(CCNC(=O)c2ccc3c(c2)S(=O)(=O)N=C2CCCCCN23)cc1	7	·	·	·	·	·
COC(=O)c1ccccc1NC(=O)Oc1ccc(C(C)C)cc1	-5	52*	13	4	21	9
Cc1ccc(NC(=O)CN(C)C(=O)CCC(=O)c2cccs2)cc1	-42	14	-3	1	47*	7
CC1(C)N=c2ccc([N+](=O)[O-])c(N)c2=[N+]1[O-]	8	22	24	-1	20	40*
O=C(Nc1cccc(C(F)(F)F)c1)N1CCN(C(=O)Nc2cccc(C(F)(F)F)c2)CC1	5	55*	27	-1	21	15
O=C(c1cccc([N+](=O)[O-])c1)n1nc(-c2ccccc2)nc1NCc1ccccc1	0	-8	6	0	67*	10
